Experimental findings from ChEMBL document CHEMBL1817581, “Synthesis, antibacterial evaluation and QSAR studies of 7-[4-(5-aryl-1,3,4-oxadiazole-2-yl)piperazinyl] quinolone derivatives” (2011) are described below.

The test system of one assay is Escherichia coli. In words: Antibacterial activity against Escherichia coli MTCC 739 after 24 hrs by NCCLS M7-A6 serial dilution method. The assay is classed as functional. Put shortly: (§1)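 Two-fold tube dilution in culture medium; compounds dissolved in DMSO and diluted to final concentrations starting from 10 μg/ml until MIC reached. Incubated 24 h at 30 °C. MIC taken as the lowest concentration completely inhibiting growth, reported as pMIC (negative log of molar MIC). Medium plus DMSO was the negative control, ciprofloxacin the positive control. Run in triplicate.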

A further assay concerns Bacillus subtilis. In words: Antibacterial activity against Bacillus subtilis MTCC 2423 after 24 hrs by NCCLS M7-A6 serial dilution method. More on the design: unit not given here.
A further assay has as its system Staphylococcus aureus. In words: Antibacterial activity against Staphylococcus aureus subsp. aureus MTCC 1430 after 24 hrs by NCCLS M7-A6 serial dilution method. The format is functional. In outline:
as §1

Regarding `CCn1cc(C(=O)O)c(=O)c2cc(F)c(N3CCN(c4nnc(-c5ccccc5Cl)o4)CC3)cc21`, the “-logMIC” value with Escherichia coli was found to be 3.6; with Bacillus subtilis it was 3.21; with Staphylococcus aureus, 3.21.
For the molecule `COc1c(N2CCN(c3nnc(-c4ccc([N+](=O)[O-])c([N+](=O)[O-])c4)o3)C(C)C2)c(F)cc2c(=O)c(C(=O)O)cn(C3CC3)c12` (stereo unspecified), the “-logMIC” value worked out at 3.66 in the assay on Escherichia coli, 2.96 in the assay with Bacillus subtilis and 2.64 in the assay on Staphylococcus aureus.
The corresponding values for `CCn1cc(C(=O)O)c(=O)c2cc(F)c(N3CCN(c4nnc(-c5cccc([N+](=O)[O-])c5)o4)CC3)cc21` are 2.69, 2.84 and 2.84.
The like results for `COc1ccc(-c2nnc(N3CCN(c4cc5c(cc4F)c(=O)c(C(=O)O)cn5C4CC4)CC3)o2)cc1` were, in that order, 3.2, 3.09 and 3.12.
The like results for `O=C(O)c1cn(C2CC2)c2cc(N3CCN(c4nnc(-c5cccc([N+](=O)[O-])c5)o4)CC3)c(F)cc2c1=O` were, in that order, 2.17, 2.28 and 2.24.
Consider `COc1ccc(-c2nnc(N3CCN(c4cc5c(cc4F)c(=O)c(C(=O)O)cn5C4CC4)CC3)o2)cc1OC`, for which the entries for the “-logMIC” value in the assay on Escherichia coli, with Bacillus subtilis and in the assay with Staphylococcus aureus were 2.67, 2.67 and 2.91, respectively.
Consider `CCn1cc(C(=O)O)c(=O)c2cc(F)c(N3CCN(c4nnc(-c5ccc(OC)cc5)o4)CC3)cc21`, for which the “-logMIC” value is given as 3.5 in the assay on Escherichia coli, 3.2 in the assay on Bacillus subtilis and 3.2 in the assay with Staphylococcus aureus.
`O=C(O)c1cn(C2CC2)c2cc(N3CCN(c4nnc(-c5ccccc5)o4)CC3)c(F)cc2c1=O`: the “-logMIC” value with Escherichia coli is recorded as 3.22; in the assay with Bacillus subtilis, 3.87; in the assay on Staphylococcus aureus, 3.26.
The corresponding values for `O=C(O)c1cn(C2CC2)c2cc(N3CCN(c4nnc(-c5ccc([N+](=O)[O-])c([N+](=O)[O-])c5)o4)CC3)c(F)cc2c1=O` are 3.65, 3.25 and 2.95.
The like results for `O=C(O)c1cn(C2CC2)c2cc(N3CCN(c4nnc(-c5ccc([N+](=O)[O-])cc5)o4)CC3)c(F)cc2c1=O` were, in that order, 2.32, 2.32 and 2.63.
Regarding `COc1c(N2CCN(c3nnc(-c4cccc([N+](=O)[O-])c4)o3)C(C)C2)c(F)cc2c(=O)c(C(=O)O)cn(C3CC3)c12` (stereo unspecified), the “-logMIC” value in the assay on Escherichia coli came out at 3.55; in the assay on Bacillus subtilis, 3.55; in the assay with Staphylococcus aureus, 3.25.
Turning to `CCn1cc(C(=O)O)c(=O)c2cc(F)c(N3CCN(c4nnc(-c5ccccc5)o4)CC3)cc21`, the “-logMIC” value is listed as 2.65 in the assay on Escherichia coli, 2.58 in the assay on Bacillus subtilis and 2.58 with Staphylococcus aureus.
For `O=C(O)c1cn(C2CC2)c2cc(N3CCNCC3)c(F)cc2c1=O` [CIPROFLOXACIN], the “-logMIC” value in the assay on Escherichia coli is recorded as 3.52; in the assay with Bacillus subtilis it was 3.16; with Staphylococcus aureus it was 3.16.
As for `COc1c(N2CCN(c3nnc(-c4ccccc4Cl)o3)C(C)C2)c(F)cc2c(=O)c(C(=O)O)cn(C3CC3)c12` (stereo unspecified), the “-logMIC” value in the assay on Escherichia coli came out at 3.17; in the assay on Bacillus subtilis, 3.24; in the assay on Staphylococcus aureus, 3.24.
Take `O=C(O)c1cn(C2CC2)c2cc(N3CCN(c4nnc(-c5ccccc5Cl)o4)CC3)c(F)cc2c1=O`: the “-logMIC” value in the assay with Escherichia coli is 2.43; in the assay on Bacillus subtilis it was 2.38; in the assay with Staphylococcus aureus, 2.43.
For the molecule `COc1ccc(-c2nnc(N3CCN(c4c(F)cc5c(=O)c(C(=O)O)cn(C6CC6)c5c4OC)CC3C)o2)cc1OC` (stereo unspecified), the entries for the “-logMIC” value in the assay with Escherichia coli, in the assay on Bacillus subtilis and in the assay on Staphylococcus aureus were 3.27, 3.27 and 3.36, respectively.
For `COc1ccc(-c2nnc(N3CCN(c4c(F)cc5c(=O)c(C(=O)O)cn(C6CC6)c5c4OC)CC3C)o2)cc1` (stereo unspecified), the “-logMIC” value with Escherichia coli was found to be 3.07; with Bacillus subtilis, 3.09; in the assay on Staphylococcus aureus, 3.17.
The corresponding values for `COc1c(N2CCN(c3nnc(-c4ccc([N+](=O)[O-])cc4)o3)C(C)C2)c(F)cc2c(=O)c(C(=O)O)cn(C3CC3)c12` (stereo unspecified) are 3.24, 3.11 and 3.61.
The like results for `COc1c(N2CCN(c3nnc(-c4ccccc4)o3)C(C)C2)c(F)cc2c(=O)c(C(=O)O)cn(C3CC3)c12` (stereo unspecified) were, in that order, 2.94, 3.54 and 3.62.
The like results for `CCn1cc(C(=O)O)c(=O)c2cc(F)c(N3CCN(c4nnc(-c5ccc(OC)c(OC)c5)o4)CC3)cc21` were, in that order, 2.68, 2.43 and 2.43.
As for `CCn1cc(C(=O)O)c(=O)c2cc(F)c(N3CCN(c4nnc(-c5ccc([N+](=O)[O-])c([N+](=O)[O-])c5)o4)CC3)cc21`, the figures for the “-logMIC” value with Escherichia coli, with Bacillus subtilis and in the assay on Staphylococcus aureus were 3.63, 3.87 and 3.24, respectively.
The like results for `CCn1cc(C(=O)O)c(=O)c2cc(F)c(N3CCN(c4nnc(-c5ccc([N+](=O)[O-])cc5)o4)CC3)cc21` were, in that order, 3.24, 3.63 and 3.63.
